Test results taken from ChEMBL document CHEMBL1132715, “Comparative molecular field analysis of hydantoin binding to the neuronal voltage-dependent sodium channel” (J Med Chem, 1999).

Legend:
[1] = Partition coefficient (logP); assay type: physicochemical; conditions: octanol/water
[2] = target: Sodium channel alpha subunits; brain (Types I, II, III) (Rattus norvegicus, UniProt P04775+P04774+P08104); assay: In vitro inhibition of Voltage-gated sodium channel by the displacement of [3H]batrachotoxin A 20-alpha-benzoate in rat brain cerebral cortex synaptoneurosomes; assay type: tissue-based
Method in brief: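 Rat cerebral cortex gray matter synaptoneurosomes (~1 mg protein), washed in HEPES/choline chloride buffer pH 7.4 and stored at –70 °C. […] Filtration read-out; nonspecific binding taken with 300 μM veratridine. Points run in triplicate; IC50 by Probit analysis, using only 10–90% inhibition.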

logP ([1]; read-out: logP) | logP [1] | Structure (SMILES) | IC50 [2]
0.96 |  | O=C1NC(=O)C2(CCc3ccccc32)N1 (stereo unspecified) | 
2.96 |  | CCCCC1(c2ccc(C)cc2)NC(=O)NC1=O (stereo unspecified) | 
2.96 |  | CCCCC1(c2cccc(C)c2)NC(=O)NC1=O (stereo unspecified) | 
2.96 |  | CCCCC1(c2ccccc2C)NC(=O)NC1=O (stereo in doubt; 14a) | 
 | 2.96 | CCCCC1(c2ccccc2C)NC(=O)NC1=O (stereo in doubt; 14b) | 

Second part, the compound before the results:

Structure (SMILES) | logP ([1]; read-out: logP) | logP [1] | IC50 [2]
CCCCCCCC(O)(C(N)=O)c1ccccc1 (stereo unspecified) | 3.7 |  | 9 µM
O=C1NC(=O)C2(CCCc3ccccc32)N1 (stereo unspecified) | 1.46 |  | 
CCCCCCC1(c2ccccc2)NC(=O)NC1=O (stereo unspecified) | 3.4 |  | 13 µM
O=C1NC(=O)C2(CCCCCc3ccccc32)N1 (stereo unspecified) | 2.46 |  | 
CC12C(=O)NC(=O)N1CCc1ccccc12 (stereo unspecified) | 1.52 |  | 
CCN1C(=O)NC(=O)C1(C)c1ccccc1 (stereo unspecified) | 2.02 |  | 
CCCCCCCCCC1(c2ccccc2)NC(=O)NC1=O (stereo unspecified) | 4.96 |  | 5 µM
O=C1NC(=O)C(c2ccccc2)(C2CCCCC2)N1 (stereo unspecified) | 2.96 |  | 58 µM
O=C1NC(=O)C2(CCCCc3ccccc32)N1 (stereo unspecified) | 1.96 |  | 
CCCCCCCC1(c2ccccc2)NC(=O)NC1=O (stereo unspecified) | 3.96 |  | 5 µM
NC(=O)N1c2ccccc2C=Cc2ccccc21 [CARBAMAZEPINE] | 2.13 |  | 
